The results in this text go back to ChEMBL document CHEMBL5143713, “Multitarget, Selective Compound Design Yields Potent Inhibitors of a Kinetoplastid Pteridine Reductase 1” (J Med Chem, 2022).

One data set concerns 786-0. Briefly: Mitochondrial toxicity in human 786-0 cells at 10 uM incubated with compound for 6 hrs followed by incubation with MitoTracker Red chloromethyl-X-rosamine dye for 45 mins by imaging analysis relative to control. In kind it is cell-based. To be noted: 786-0, 6 h. An outline of the steps: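 Tested at 10 μM. 786-O cells kept in RPMI-1640 with 2 mM glutamine, 10% FCS, streptomycin 100 μg/mL and penicillin G 100 U/mL. Mitochondrial toxicity read as MitoTracker Red (chloromethyl-X-rosamine) uptake by high-content imaging.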

In data set [1] the target is Bifunctional dihydrofolate reductase-thymidylate synthase (Trypanosoma brucei brucei, UniProt Q27783). Briefly: Inhibition of recombinant Trypanosoma brucei DHFR-TS expressed in Escherichia coli BL21 (DE3) cells using dihydrofolate as substrate in presence of NADPH by spectrophotometric analysis.
Sequence of Bifunctional dihydrofolate reductase-thymidylate synthase (Trypanosoma brucei brucei, UniProt Q27783) (Q27783 whole entry): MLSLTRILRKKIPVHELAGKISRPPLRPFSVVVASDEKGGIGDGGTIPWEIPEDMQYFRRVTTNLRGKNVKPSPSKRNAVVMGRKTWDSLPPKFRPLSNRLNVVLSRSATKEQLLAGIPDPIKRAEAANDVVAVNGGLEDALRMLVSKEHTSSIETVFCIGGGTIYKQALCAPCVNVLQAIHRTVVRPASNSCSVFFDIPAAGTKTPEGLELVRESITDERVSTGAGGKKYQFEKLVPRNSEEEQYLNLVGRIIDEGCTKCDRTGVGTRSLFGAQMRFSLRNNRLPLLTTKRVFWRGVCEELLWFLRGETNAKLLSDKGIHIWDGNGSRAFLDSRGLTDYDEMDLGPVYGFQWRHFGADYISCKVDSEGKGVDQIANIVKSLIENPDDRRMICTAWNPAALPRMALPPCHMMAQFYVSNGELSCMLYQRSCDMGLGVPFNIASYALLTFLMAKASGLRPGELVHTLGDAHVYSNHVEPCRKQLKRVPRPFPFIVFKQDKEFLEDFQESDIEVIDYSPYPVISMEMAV
Data set [2] addresses Bifunctional dihydrofolate reductase-thymidylate synthase (Leishmania major, UniProt P07382). Briefly: Inhibition of recombinant Leishmania major DHFR-TS expressed in Escherichia coli BL21 (DE3) cells using dihydrofolate as substrate in presence of NADPH by spectrophotometric analysis.
Another data set concerns the target T1, Dihydrofolate reductase (Homo sapiens, UniProt P00374).
T1 sequence (P00374 whole entry): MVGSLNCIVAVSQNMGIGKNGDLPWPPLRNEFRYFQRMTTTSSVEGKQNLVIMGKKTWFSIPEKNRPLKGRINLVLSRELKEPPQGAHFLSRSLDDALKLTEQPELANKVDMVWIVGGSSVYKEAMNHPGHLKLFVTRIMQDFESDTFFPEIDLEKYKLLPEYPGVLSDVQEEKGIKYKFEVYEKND
Briefly: Inhibition of recombinant human DHFR expressed in Escherichia coli BL21 (DE3) cells using dihydrofolate as substrate in presence of NADPH by spectrophotometric analysis. In kind it is toxicity.

In a further data set the test system is A549. Put plainly: Cytotoxicity against human A549 cells at 10 uM measured after 48 hrs by Celltiter-Glo assay relative to control. In kind it is toxicity, cell-based. To be noted: a549, 48 h. The method, boiled down: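 Tested at 10 μM. A549 cells grown in DMEM with 10% FCS, streptomycin 100 μg/mL and penicillin G 100 U/mL. Viability read as cellular ATP by CellTiter-Glo luminescence.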
For orientation: Cellular ATP, detected with luciferase, serves as a proxy for viable cell number.

The target of another data set is T2, Pteridine reductase 1 (Leishmania major, UniProt Q01782).
T2 sequence (Q01782 whole entry): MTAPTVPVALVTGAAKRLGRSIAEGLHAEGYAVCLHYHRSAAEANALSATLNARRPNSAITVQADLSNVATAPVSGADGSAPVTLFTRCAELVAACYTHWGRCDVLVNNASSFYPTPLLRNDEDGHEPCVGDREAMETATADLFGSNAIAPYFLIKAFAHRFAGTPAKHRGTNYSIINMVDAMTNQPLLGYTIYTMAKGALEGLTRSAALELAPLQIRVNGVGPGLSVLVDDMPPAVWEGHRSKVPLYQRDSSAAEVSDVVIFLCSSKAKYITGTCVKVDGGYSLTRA
Put plainly: Inhibition of recombinant Leishmania major PTR1 expressed in Escherichia coli BL21 (DE3) cells using H2B as substrate in presence of cytochrome c and NADPH by envision multilabel reader.

Data set [3] has as its system human DHFR versus Trypanosoma brucei PTR1. Put plainly: Selectivity index, ratio of IC50 for human DHFR to IC50 for Trypanosoma brucei PTR1. To be noted: read-out: Ratio IC50. The class given is toxicity.
Data set [4] addresses T3, Pteridine reductase, putative (Trypanosoma brucei, UniProt Q581W1).
T3 sequence (Q581W1 whole entry): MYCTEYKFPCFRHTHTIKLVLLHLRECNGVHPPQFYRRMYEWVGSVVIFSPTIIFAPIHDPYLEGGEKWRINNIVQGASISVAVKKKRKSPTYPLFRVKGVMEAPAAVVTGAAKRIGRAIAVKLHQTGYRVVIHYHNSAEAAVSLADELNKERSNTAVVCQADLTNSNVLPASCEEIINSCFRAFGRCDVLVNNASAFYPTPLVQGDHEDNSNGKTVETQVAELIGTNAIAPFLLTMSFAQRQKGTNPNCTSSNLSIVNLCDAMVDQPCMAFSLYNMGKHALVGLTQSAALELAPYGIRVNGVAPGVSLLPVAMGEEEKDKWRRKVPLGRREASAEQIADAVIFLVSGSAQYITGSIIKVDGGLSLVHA
Put plainly: Inhibition of recombinant Trypanosoma brucei PTR1 expressed in Escherichia coli BL21 (DE3) cells using H2B as substrate in presence of cytochrome c and NADPH by envision multilabel reader.

Data set [5] concerns human DHFR versus Leishmania major DHFR. Briefly: Selectivity index, ratio of IC50 for human DHFR to IC50 for Leishmania major DHFR. The class given is toxicity. The following applies: read-out: Ratio IC50.
Data set [6] has as its system human DHFR versus Trypanosoma brucei DHFR. Briefly: Selectivity index, ratio of IC50 for human DHFR to IC50 for Trypanosoma brucei DHFR. The class given is toxicity. The following applies: read-out: Ratio IC50.
Data set [7] relates to human DHFR versus Leishmania major PTR1. Briefly: Selectivity index, ratio of IC50 for human DHFR to IC50 for Leishmania major PTR1. In kind it is toxicity. The following applies: read-out: Ratio IC50.

Sequence of Bifunctional dihydrofolate reductase-thymidylate synthase (Leishmania major, UniProt P07382) (P07382 whole entry): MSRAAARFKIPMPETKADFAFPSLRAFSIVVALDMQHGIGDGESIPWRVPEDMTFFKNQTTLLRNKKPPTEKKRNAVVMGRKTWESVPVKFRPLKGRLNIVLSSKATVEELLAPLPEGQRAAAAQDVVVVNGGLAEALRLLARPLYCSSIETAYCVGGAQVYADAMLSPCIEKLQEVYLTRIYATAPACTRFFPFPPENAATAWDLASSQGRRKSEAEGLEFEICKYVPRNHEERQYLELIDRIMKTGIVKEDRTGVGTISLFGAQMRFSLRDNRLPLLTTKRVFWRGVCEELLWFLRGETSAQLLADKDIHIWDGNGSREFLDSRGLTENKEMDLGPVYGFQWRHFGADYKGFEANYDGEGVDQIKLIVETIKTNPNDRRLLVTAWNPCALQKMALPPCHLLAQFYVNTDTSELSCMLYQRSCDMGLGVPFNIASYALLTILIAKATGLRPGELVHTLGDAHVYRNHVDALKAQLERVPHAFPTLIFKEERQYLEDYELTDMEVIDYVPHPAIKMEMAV

A word on the IC50: it is the concentration at which inhibition is half-maximal. As to `CCN(Cc1cnc2nc(N)nc(N)c2n1)c1ccc(C(=O)N2CCC(C(=O)OC)CC2)cc1`, the Activity in the data set with 786-0 is 0%; in the data set with A549 it was 100%. Also, the IC50 in data set [1] was 620 nM; in data set [2], 460 nM; on Dihydrofolate reductase it was 4.3 µM; on Pteridine reductase 1, 13300 nM; in [4] it was 90 nM. Further, the selectivity ratio in data set [3] worked out at 48; in data set [5], 9; in data set [6], 7.
Turning to `C#CCN(Cc1cnc2nc(N)nc(N)c2n1)c1ccc(C(=O)N2CCC(C(=O)OC)CC2)cc1`, the IC50 in data set [1] turned out to be 1180 nM; in data set [2] it was 710 nM; at Dihydrofolate reductase it was 78 µM; at Pteridine reductase 1, 320 nM; in data set [4], 40 nM. Moreover, the selectivity ratio in [3] was determined as 1950; in [7], 244; in data set [5] it was 110; in [6] it was 66.
For the compound `COC(=O)C1CCN(C(=O)c2ccc(N(C)Cc3cnc4nc(N)nc(N)c4n3)cc2)CC1`, the Activity is 0% in the data set on 786-0 and 100% in the data set with A549. The IC50 stood at 270 nM in data set [1], 260 nM in data set [2], 44 µM at Dihydrofolate reductase and 50 nM in [4].
For `Nc1nc(N)c2nc(CNCc3ccc(Oc4ccccc4)cc3)cnc2n1`, the Activity in the data set with 786-0 turned out to be 0%. In addition, the IC50 amounted to 980 nM on Pteridine reductase 1 and 190 nM in [4]. Moreover, the selectivity ratio in [3] was 526; in [7], 102; in data set [5] it was 1; in data set [6], 1.
In the case of `COC(=O)C1CCN(C(=O)c2ccc(NCc3cnc4nc(N)nc(N)c4n3)cc2)CC1`, the figures for the Activity with 786-0 and in the data set on A549 were 0% and 100%, respectively. Besides, the IC50 is 20500 nM in data set [1], 620 nM in [2], 51 µM on Dihydrofolate reductase and 110 nM in [4].
Consider `COc1cc(Oc2ccc(CNCc3cnc4nc(N)nc(N)c4n3)cc2)cc(OC)c1OC`, for which the results for the Activity in the data set on 786-0 and with A549 were 0% and 100%, respectively. In addition, the concentration for half-maximal inhibition (IC50) at Pteridine reductase 1 was determined as 170 nM; in data set [4] it was 350 nM. The selectivity ratio in data set [3] is 286; in data set [7] it was 588; in data set [5] it was 1; in [6], 1.
Consider `COc1ccc(CNC(=O)c2ccc(CNCc3cnc4nc(N)nc(N)c4n3)cc2)cc1`, for which, in the data set with 786-0, the Activity is reported as 0%. Also, the figures for the half-inhibitory concentration (IC50) (on Pteridine reductase 1; in data set [4]) were 1480 nM and 130 nM, respectively. The selectivity ratio in [3] amounted to 769; in [7], 68; in [5], 1; in [6] it was 1.
As to `Nc1nc(N)c2nc(C(=O)NCc3ccccc3)cnc2n1`, the Activity is listed as 0% in the data set on 786-0 and 100% in the data set on A549. Also, the 50% inhibitory concentration (IC50) on Pteridine reductase 1 was determined as 5500 nM; in data set [4], 10 nM. Also, the selectivity ratio in data set [3] was determined as 10000; in data set [7], 18; in [5], 1; in data set [6], 1.
`NC(=O)C1CCN(C(=O)c2ccc(NCc3cnc4nc(N)nc(N)c4n3)cc2)CC1`: the Activity in the data set on 786-0 and with A549 was 0% throughout. The values for the IC50 in [1], in [2] and in [4] were 2900 nM, 1110 nM and 820 nM, respectively.
Turning to `COC(=O)C1CCN(C(=O)c2ccc(SCc3cnc4nc(N)nc(N)c4n3)nc2)CC1`, the Activity in the data set with 786-0 is reported as 20%. Further, the 50% inhibitory concentration (IC50) in data set [1] turned out to be 2400 nM; in data set [2] it was 9360 nM; on Dihydrofolate reductase, 89 µM; at Pteridine reductase 1, 60 nM; in data set [4] it was 1 nM. Also, the selectivity ratio amounted to 89000 in data set [3], 1480 in [7], 10 in [5] and 37 in data set [6].
For the compound `Nc1nc(N)c2nc(CNc3ccc(C(=O)N4CCC(C(=O)O)CC4)cc3)cnc2n1`, the Activity in the data set with 786-0 and in the data set with A549 was 0% each time. The values for the IC50 in data set [1], in data set [2] and in data set [4] were 1380 nM, 600 nM and 1720 nM, respectively.
Turning to `CCOC(=O)C1CCCN1C(=O)c1ccc(NCc2cnc3nc(N)nc(N)c3n2)cc1` (stereo not drawn), the Activity with 786-0 turned out to be 0%. For the same compound, the IC50 came out at 980 nM in [1] and 1210 nM in [2]. Besides, the selectivity ratio turned out to be 0.08 in data set [3], 8 in [5] and 10 in data set [6].
Regarding `COc1ccc(CNC(=O)c2ccc(CNCc3cnc4nc(N)nc(N)c4n3)cc2)cc1OC`, the Activity in the data set on 786-0 worked out at 0%. Moreover, the IC50 on Pteridine reductase 1 is 1570 nM; in [4] it was 220 nM. Moreover, the selectivity ratio in [3] was 455; in data set [7], 64; in [5] it was 1; in data set [6], 2.
As to `COC(=O)C1CCN(C(=O)c2cccc(NCc3cnc4nc(N)nc(N)c4n3)c2)CC1`, the IC50 stood at 59 µM on Dihydrofolate reductase, 1690 nM on Pteridine reductase 1 and 150 nM in [4]. The selectivity ratio is 393 in data set [3], 35 in data set [7], 2 in data set [5] and 3 in data set [6].
As to `Nc1nc(N)c2nc(C(=O)NCc3cccc(C(F)(F)F)c3)cnc2n1`, the Activity with 786-0 is recorded as 0%; in the data set with A549, 100%. Also, the half-inhibitory concentration (IC50) was found to be 330 nM at Pteridine reductase 1 and 10 nM in data set [4]. Besides, the selectivity ratio in data set [3] came out at 10000; in [7], 303; in [5], 1; in data set [6] it was 1.
For the compound `CCOC(=O)C1CCN(C(=O)c2ccc(N(C)Cc3cnc4nc(N)nc(N)c4n3)cc2)CC1`, in the data set on 786-0, the Activity was 0%. Moreover, the 50% inhibitory concentration (IC50) turned out to be 9000 nM in [1]; 130 nM in data set [2]; 12 µM on Dihydrofolate reductase; 450 nM at Pteridine reductase 1; 40 nM in [4]. Moreover, the selectivity ratio in data set [3] stood at 300; in data set [7] it was 27; in [5] it was 90; in data set [6] it was 1.
For `CCOC(=O)C1CCN(C(=O)c2ccc(N(CC)Cc3cnc4nc(N)nc(N)c4n3)cc2)CC1`, the half-inhibitory concentration (IC50) worked out at 230 nM in data set [1]; 180 nM in [2]; 13 µM on Dihydrofolate reductase; 100 nM on Pteridine reductase 1; 1 nM in data set [4].
For `CN(Cc1cnc2nc(N)nc(N)c2n1)c1ccc(C(=O)N2CCCCC2)cc1`, the Activity in the data set with 786-0 is recorded as 15%. Besides, the half-maximal inhibitory concentration (IC50) amounted to 1450 nM in [1], 2050 nM in data set [2], 140 nM on Pteridine reductase 1 and 10 nM in data set [4]. For the same compound, the selectivity ratio in data set [3] is 2980; in data set [7], 213; in [5], 15; in [6], 21.
`COC(=O)C1CCN(C(=O)c2ccc(NCc3cnc4nc(N)nc(N)c4n3)cn2)CC1`: in the data set with 786-0, the Activity is 0%. In addition, the half-inhibitory concentration (IC50) worked out at 2570 nM in data set [1], 1360 nM in data set [2], 60 µM at Dihydrofolate reductase and 550 nM in data set [4].
